The text below walks through data of ChEMBL document CHEMBL1152975, “Design and synthesis of orally bioavailable serum and glucocorticoid-regulated kinase 1 (SGK1) inhibitors” (Bioorg Med Chem Lett, 2009).

SMILES strings stand for the structures.

Data set [1] concerns the target T1, Serine/threonine-protein kinase Sgk1 (Homo sapiens, UniProt O00141).
T1 sequence (O00141 whole entry): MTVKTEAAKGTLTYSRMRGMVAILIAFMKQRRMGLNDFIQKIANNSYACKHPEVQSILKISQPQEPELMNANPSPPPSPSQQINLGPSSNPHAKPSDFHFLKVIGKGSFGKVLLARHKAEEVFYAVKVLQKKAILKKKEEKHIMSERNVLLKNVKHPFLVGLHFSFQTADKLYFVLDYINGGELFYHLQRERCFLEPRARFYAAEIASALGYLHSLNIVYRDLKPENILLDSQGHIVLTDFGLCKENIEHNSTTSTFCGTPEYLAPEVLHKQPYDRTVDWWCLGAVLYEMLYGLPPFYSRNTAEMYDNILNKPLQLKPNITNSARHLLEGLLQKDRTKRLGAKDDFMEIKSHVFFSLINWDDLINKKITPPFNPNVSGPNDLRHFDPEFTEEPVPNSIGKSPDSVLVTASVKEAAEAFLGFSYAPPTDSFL
Nature of the data set: Inhibition of SGK1 by fluorescence polarization assay. In general terms: In fluorescence polarisation assays a small probe gives low polarisation when free and higher when bound to something large.

The target in data set [2] is T1, Serine/threonine-protein kinase Sgk1. Nature of the data set: Inhibition of SGK1-mediated epithelial sodium channel activity in human M-1 cells assessed as short circuit current by whole cell electrophysiological transepithelial experiment. It counts as cell-based.
A short description of data set [3]: Volume of distribution at steady state in rat by cassette dosing. The conditions noted are these: in vivo, read-out: Vdss. It is filed as ADME, organism-based. The method in brief: (§1)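 Rats were given a cassette of four compounds as one mixture, dosed iv and orally. Clearance, Vdss and terminal half-life come from the iv arm; oral AUC0–t and dose-normalized AUC0–t come from the oral arm.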

For data set [4], the system named is Rattus norvegicus. The data set can be described thus: Dose normalized AUC (0 to t) in po dosed rat by cassette dosing. It counts as ADME, organism-based. The conditions noted are these: in vivo. The method in brief: as §1
Data set [5] in a line: AUC (0 to t) in po dosed rat by cassette dosing. As to conditions: plasma. It is filed as ADME, organism-based. The method in brief: as §1
A short description of data set [6]: Terminal half life in iv dosed rat by cassette dosing. As to conditions: in vivo, read-out: beta t1/2. It counts as ADME, organism-based. The method in brief: as §1
Data set [7] is described as follows: Plasma clearance in rat by cassette dosing. It is filed as ADME, organism-based. The method in brief:
as §1

A short description of data set [8]: AUC (0 to t) in po dosed rat by discrete study. It counts as ADME, organism-based. The conditions noted are these: plasma. The method in brief: (§2)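 Each compound was dosed on its own (discrete study) to rats, iv and orally. Clearance, Vdss and terminal half-life come from the iv arm; oral AUC0–t and dose-normalized AUC0–t come from the oral arm.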
The nature of data set [9]: Dissociation constant, pKa of the compound. It is filed as physicochemical.
Data set [10] in a line: Plasma clearance in rat by discrete study. It is filed as ADME, organism-based. The method in brief:
as §2

Data set [11] deals with Rattus norvegicus. Nature of the data set: Dose normalized AUC (0 to t) in po dosed rat by discrete study. It counts as ADME, organism-based. As to conditions: in vivo. The method in brief:
as §2

The nature of data set [12]: Terminal half life in iv dosed rat by discrete study. It counts as ADME, organism-based. The conditions noted are these: in vivo, read-out: beta t1/2. The method in brief:
as §2

The nature of data set [13]: Volume of distribution at steady state in rat by discrete study. It is filed as ADME, organism-based. As to conditions: in vivo, read-out: Vdss. The method in brief: as §2

Usually IC50 stands for the point on the concentration scale where inhibition reaches its midpoint. What is called AUC(0-t) is exposure summed from dosing to a finite time, without extrapolation to infinity. As a reminder, the clearance is the volume of plasma or blood freed of the substance per unit of time. As a reminder, the pKa is the pH at which an ionisable group is half protonated. A low value points to a stronger acid or weaker base.

The molecule `CC(=O)c1ccc(-c2c[nH]c3ncc(-c4ccccc4)cc23)cc1` had an IC50 in data set [1] of 5000 nM.

Turning to `CC(C(=O)O)c1ccc(-c2c[nH]c3ncc(-c4ccc5ccccc5c4)cc23)cc1` (centres undefined), in data set [1], 125 nM corresponded to half-maximal inhibition (IC50).

As to `CC(C)(C(=O)O)c1ccc(-c2c[nH]c3ncc(-c4ccccc4)cc23)cc1`, the IC50 in [1] worked out at 50 nM; in [2], 1460 nM.

For `CCc1cc(-c2c[nH]c3ncc(-c4ccccc4)cc23)ccc1C(=O)O`, the Vd in data set [3] is 0.43 L/kg. Also, the AUC in the data set with Rattus norvegicus [4] stood at 600 ng·h/mL/mg/kg. The molecule further displayed an area under the curve AUC(0-t) in [5] of 1500 ng·h/mL. Also, the IC50 in [1] turned out to be 20 nM; in data set [2], 710 nM. In addition, the half-life in data set [6] came out at 1.62 h. Besides, in [7], the clearance is 9.4 mL/min/kg.

For `O=C(O)c1ccc(-c2c[nH]c3ncc(-c4ccccc4)cc23)cc1C1CCCC1` [GSK-650394], the Vd in [3] stood at 0.77 L/kg. Also, the AUC in the data set on Rattus norvegicus [4] stood at 134 ng·h/mL/mg/kg. The molecule further had an exposure AUC(0-t) in [5] of 313 ng·h/mL. In data set [6], the half-life was 1.58 h. In data set [7], this molecule showed a clearance of 25.7 mL/min/kg.

As for `CC(C)Cc1cc(-c2c[nH]c3ncc(-c4ccccc4)cc23)ccc1C(=O)O`, the Vd in [3] is 0.62 L/kg. In the data set on Rattus norvegicus [4], this molecule displayed an AUC of 176 ng·h/mL/mg/kg. In [5], this molecule showed an exposure AUC(0-t) of 373 ng·h/mL. Moreover, the values for the IC50 in [1] and in data set [2] were 5 nM and 580 nM, respectively. The half-life in [6] was 1.17 h. In addition, in data set [7], the clearance came out at 21.9 mL/min/kg.

In turn, `NCc1ccc(-c2c[nH]c3ncc(-c4ccccc4)cc23)cc1` showed an IC50 in data set [1] of 400 nM.

On to `CC(C)(C(=O)O)c1ccc(-c2c[nH]c3ncc(-c4cccc(C#N)c4)cc23)cc1`, for which the Vd in data set [3] came to 2.5 L/kg. This molecule registered an AUC in the data set with Rattus norvegicus [4] of 905 ng·h/mL/mg/kg. For the same molecule, the AUC(0-t) in data set [5] worked out at 1910 ng·h/mL. Further, the IC50 in data set [1] amounted to 40 nM; in data set [2], 2000 nM. Also, in data set [6], the half-life amounted to 8.13 h. Moreover, in [7], the clearance was 6.56 mL/min/kg.

Regarding `O=C(O)c1ccc(-c2c[nH]c3ncc(-c4ccccc4)cc23)cc1`, the AUC(0-t) in [8] worked out at 392 ng·h/mL. The IC50 in data set [2] was found to be 1300 nM. The molecule further had a pKa in data set [9] of 4.2. Besides, the clearance in data set [10] was 64.4 mL/min/kg. In the data set with Rattus norvegicus [11], the AUC was found to be 154 ng·h/mL/mg/kg. Besides, the half-life in data set [12] amounted to 9.4 h. In data set [13], the Vd turned out to be 8.8 L/kg.

On to `c1ccc(-c2cnc3[nH]cc(-c4ccc(-c5nnn[nH]5)cc4)c3c2)cc1`, for which the IC50 in [1] was determined as 160 nM. In data set [9], the pKa was determined as 4.9.

Molecule `O=C(O)Cc1ccc(-c2c[nH]c3ncc(-c4ccc5ccccc5c4)cc23)cc1` showed an AUC(0-t) in [8] of 467 ng·h/mL. For the same molecule, the IC50 in data set [2] stood at 880 nM. The molecule also yielded a clearance in data set [10] of 21.3 mL/min/kg. The same molecule returned an AUC with Rattus norvegicus [11] of 225 ng·h/mL/mg/kg. Moreover, the half-life in data set [12] amounted to 4.22 h. In addition, the Vd in data set [13] came to 1.3 L/kg.

With `CC(C)(C(=O)O)c1ccc(-c2c[nH]c3ncc(-c4ccc5ccccc5c4)cc23)cc1`, the Vd in data set [3] was determined as 0.67 L/kg. Further, in the data set on Rattus norvegicus [4], the AUC is 2100 ng·h/mL/mg/kg. This molecule also showed an AUC(0-t) in data set [5] of 4170 ng·h/mL. Moreover, the IC50 turned out to be 63 nM in data set [1] and 870 nM in data set [2]. Moreover, the half-life in data set [6] turned out to be 4.4 h. In data set [7], this molecule returned a clearance of 4.32 mL/min/kg.

As to `COC(=O)c1ccc(-c2c[nH]c3ncc(-c4ccccc4)cc23)cc1`, the IC50 in data set [1] amounted to 3160 nM.
